Assay [1] can be described thus: Antiviral activity against Influenza A virus A/WSN/33(H1N1) infected in MDCK cells at 50 uM preincubated for 15 mins measured after 1.5 days by CellTiter-Glo assay relative to control. It counts as functional, Influenza A virus (A/WSN/1933(H1N1)). (In general: ATP-based viability assays read luminescence as a measure of living cells.)
A short description of assay [2]: Antiviral activity against Influenza A virus A/WSN/33(H1N1) infected in MDCK cells preincubated for 1 hr followed by compound wash measured after 48 hrs by plaque reduction assay. The format is functional, cell-based, Influenza A virus (A/WSN/1933(H1N1)). For orientation: In a plaque reduction assay, fewer plaques than in the control indicate reduced infectivity or spread.

For assay [3], the system named is RAW264.7. Briefly: Antiinflammatory activity in mouse RAW264.7 cells assessed as inhibition of LPS-induced iNOS production at 30 uM after 24 hrs by Western blot analysis. It counts as functional, cell-based. Summed up: (§1)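 Immunoblot of protein from RAW 264.7 cells under control, LPS, and LPS + enantiomer (30 µM) conditions. COX-2, iNOS and phospho-NF-κB bands were quantified by densitometry and normalised to β-actin. Mean ± SD from 3 independent experiments; p-values are versus LPS-treated cells.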

For assay [4], the system named is RAW264.7. Kind of assay: Antiinflammatory activity in mouse RAW264.7 cells assessed as inhibition of LPS-induced MCP-1 production at 30 uM after 24 hrs by phycoerythrin staining based flow cytometry. It counts as functional, cell-based. Summed up:
(§2)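 LPS-stimulated RAW 264.7 cells were co-treated with enantiomers at 30 µM. Cell protein extracts were analysed by cytometric bead array for IL-12, IL-6, TNF-α, MCP-1 and IFN-γ and compared with LPS-only cells. Mean ± SD of three independent experiments.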
Background: A flow cytometer gives signals particle by particle.

Assay [5] concerns RAW264.7. Briefly: Antiinflammatory activity in mouse RAW264.7 cells assessed as inhibition of LPS-induced NO production after 24 hrs by Griess assay. The following applies: for pIC50: RAW264.7, 24 h. The format is functional, cell-based. Summed up: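 LPS-stimulated RAW264.7 cells were co-treated with compound. Nitrite, a stable NO metabolite, was measured in culture medium with Griess reagent. IC50 (µM) was reported with a 95% confidence interval.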

The test system of assay [6] is RAW264.7. Kind of assay: Antiinflammatory activity in mouse RAW264.7 cells assessed as inhibition of LPS-induced COX-2 production at 30 uM after 24 hrs by Western blot analysis. The format is functional, cell-based. Summed up:
as §1

Assay [7] deals with RAW264.7. Briefly: Antiinflammatory activity in mouse RAW264.7 cells assessed as inhibition of LPS-induced IL-6 production at 30 uM after 24 hrs by phycoerythrin staining based flow cytometry. The format is functional, cell-based. Summed up: as §2
Assay [8] deals with RAW264.7. Kind of assay: Antiinflammatory activity in mouse RAW264.7 cells assessed as inhibition of LPS-induced IL-12 production at 30 uM after 24 hrs by phycoerythrin staining based flow cytometry. The format is functional, cell-based. An outline of the steps:
as §2

The test system of assay [9] is RAW264.7. Kind of assay: Antiinflammatory activity in mouse RAW264.7 cells assessed as inhibition of LPS-induced TNF-alpha production at 30 uM after 24 hrs by phycoerythrin staining based flow cytometry. The format is functional, cell-based. An outline of the steps: as §2
The species entered for assay [10] is Mus musculus. Briefly: Inhibition of LPS-induced NFkappaB phosphorylation in mouse RAW264.7 cells at 30 uM after 24 hrs by Western blot analysis. The format is cell-based. An outline of the steps:
as §1

For assay [11], the system named is RAW264.7. Kind of assay: Antiinflammatory activity in mouse RAW264.7 cells assessed as inhibition of LPS-induced […] production at 30 uM after 24 hrs by phycoerythrin staining based flow cytometry. The format is functional, cell-based. Summed up: as §2
For assay [12], the system named is RAW264.7. Briefly: Antiinflammatory activity in mouse RAW264.7 cells assessed as inhibition of LPS-induced ROS production after 24 hrs by CM-H2DCFDA dye based fluorescence assay. It counts as functional, cell-based. An outline of the steps:
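Intracellular ROS was measured in LPS-treated RAW 264.7 cells exposed to compounds at several doses. The read-out was mean fluorescence intensity, compared with LPS-treated cells. Data are mean ± SD of three independent experiments.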

Assay [13] deals with RAW264.7. Kind of assay: Antiinflammatory activity in mouse RAW264.7 cells assessed as inhibition of LPS-induced […] production at 50 uM after 24 hrs by phycoerythrin staining based flow cytometry. It counts as functional, cell-based. Summed up:
(§3)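 Cytokine bead array on protein extracts of RAW 264.7 cells treated with LPS plus compound at 50 µM. Read-outs were IL-12, IL-6, TNF-α, MCP-1 and IFN-γ, referenced to LPS-treated cells. Mean ± SD, n = 3 independent experiments.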

Assay [14] deals with RAW264.7. Briefly: Antiinflammatory activity in mouse RAW264.7 cells assessed as inhibition of LPS-induced MCP-1 production at 50 uM after 24 hrs by phycoerythrin staining based flow cytometry. It counts as functional, cell-based. Summed up:
as §3

The species entered for assay [15] is Mus musculus. Briefly: Inhibition of LPS-induced NFkappaB phosphorylation in mouse RAW264.7 cells at 50 uM after 24 hrs by Western blot analysis. It counts as cell-based. Summed up: (§4)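 Protein was isolated from control, LPS, and LPS + compound (50 µM) RAW 264.7 cultures and immunoblotted. iNOS, COX-2 and phospho-NF-κB were quantified densitometrically against β-actin. Mean ± SD of 3 independent experiments, compared with LPS treatment.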

For assay [16], the system named is Mus musculus. Kind of assay: Antiinflammatory activity in BALB/c mouse assessed as inhibition of LPS-induced MCP-1 production at 10 mg/kg, ip pretreated for 3 days as single dose followed by LPS administration after 24 hrs by phycoerythrin staining based flow cytometry. The format is functional, organism-based.
Assay [17] concerns RAW264.7. Kind of assay: Cytotoxicity against mouse RAW264.7 cells assessed as decrease in cell viability after 24 hrs by MTT assay. It counts as cell-based. The settings on record: RAW264.7, 24 h. An outline of the steps:
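RAW264.7 macrophage viability after compound exposure was measured by MTT assay. IC50 (µM) was calculated and reported with a 95% confidence interval.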

Assay [18] deals with RAW264.7. Kind of assay: Antiinflammatory activity in mouse RAW264.7 cells assessed as inhibition of LPS-induced COX-2 production at 50 uM after 24 hrs by Western blot analysis. It counts as functional, cell-based. An outline of the steps: as §4
Assay [19] relates to RAW264.7. Kind of assay: Antiinflammatory activity in mouse RAW264.7 cells assessed as inhibition of LPS-induced IL-6 production at 50 uM after 24 hrs by phycoerythrin staining based flow cytometry. The format is functional, cell-based. An outline of the steps: as §3
The subject of assay [20] is Mus musculus. Briefly: Antiinflammatory activity in BALB/c mouse assessed as inhibition of LPS-induced IL-6 production at 10 mg/kg, ip pretreated for 3 days as single dose followed by LPS administration after 24 hrs by phycoerythrin staining based flow cytometry. It counts as functional, organism-based.
The subject of assay [21] is Mus musculus. Kind of assay: Antiinflammatory activity in BALB/c mouse assessed as inhibition of LPS-induced […] production at 10 mg/kg, ip pretreated for 3 days as single dose followed by LPS administration after 24 hrs by phycoerythrin staining based flow cytometry. It counts as functional, organism-based.
Assay [22] relates to RAW264.7. Briefly: Antiinflammatory activity in mouse RAW264.7 cells assessed as inhibition of LPS-induced TNF-alpha production at 50 uM after 24 hrs by phycoerythrin staining based flow cytometry. The format is functional, cell-based. Summed up:
as §3

For assay [23], the system named is RAW264.7. Briefly: Selectivity index, ratio IC50 for cytotoxicity against mouse RAW264.7 cells to IC50 for antiinflammatory activity in mouse RAW264.7 cells. It counts as functional. An outline of the steps: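 Ratio A/B in RAW 264.7 cells. A is the cytotoxicity IC50 from the MTT assay. B is the IC50 for inhibiting NO production in LPS-stimulated cells, with nitrite in the culture medium measured by Griess reagent. Both IC50s are reported with 95% confidence intervals.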

Assay [24] has as its system Mus musculus. Briefly: Antiinflammatory activity in BALB/c mouse assessed as inhibition of LPS-induced IL-12 production at 10 mg/kg, ip pretreated for 3 days as single dose followed by LPS administration after 24 hrs by phycoerythrin staining based flow cytometry. The format is functional, organism-based.
Assay [25] deals with Mus musculus. Briefly: Antiinflammatory activity in BALB/c mouse assessed as inhibition of LPS-induced TNF-alpha production at 10 mg/kg, ip pretreated for 3 days as single dose followed by LPS administration after 24 hrs by phycoerythrin staining based flow cytometry. It counts as functional, organism-based.
In assay [26] the test system is RAW264.7. Briefly: Antiinflammatory activity in mouse RAW264.7 cells assessed as inhibition of LPS-induced iNOS production at 50 uM after 24 hrs by Western blot analysis. It counts as functional, cell-based. Summed up:
as §4

The test system of assay [27] is RAW264.7. Briefly: Antiinflammatory activity in mouse RAW264.7 cells assessed as inhibition of LPS-induced IL-12 production at 50 uM after 24 hrs by phycoerythrin staining based flow cytometry. The format is functional, cell-based. An outline of the steps:
as §3

Structures are written as SMILES. pEC50, pIC50: −log10 of the molar value. Activity calls are given as the source filed them. The rule behind the calls is not given here.

`CCOC(=O)C1=C[C@@H](OC(CC)CC)[C@H](NC(C)=O)[C@@H](N)C1.O=P(O)(O)O` [OSELTAMIVIR PHOSPHATE]: the Activity in [1] is on record as 54%. Moreover, in [2], the pEC50 – broadly, the EC50 on a negative log10 scale, so that one unit is a factor of ten – was 4.17.

Regarding `CC(=O)O[C@H]1CC[C@@]2(SC(=O)c3ccc(F)cc3)C(=O)NC(=O)[C@@H]12`, the inhibition entry with RAW264.7 [3], in the assay on RAW264.7 [4], with RAW264.7 [5], in the assay on RAW264.7 [6], in the assay on RAW264.7 [7] and in the assay on RAW264.7 [8] was “Active” in each case. Also, the inhibition result in the assay on RAW264.7 [9], in the assay filed under Mus musculus [10] and in the assay on RAW264.7 [11] was “Active” each time.

Regarding `CC(=O)OC1CC[C@]2(SC(=O)c3ccc(F)cc3)C(=O)NC(=O)[C@H]12` (stereo partly drawn), the inhibition entry with RAW264.7 [12] was “Dose-dependent effect”. Further, the inhibition entry in the assay with RAW264.7 [13], in the assay with RAW264.7 [14], in the assay listed under Mus musculus [15], with Mus musculus [16], with RAW264.7 [18] and in the assay on RAW264.7 [19] was “Active” throughout. The inhibition result in the assay on Mus musculus [20], with Mus musculus [21], in the assay with RAW264.7 [22], in the assay on Mus musculus [24], in the assay with Mus musculus [25] and with RAW264.7 [26] was “Active” each time. Besides, in the assay with RAW264.7 [27], the inhibition entry is “Active”. Besides, the pIC50 (commonly the IC50 on a negative log10 scale, so that one unit is a factor of ten) in the assay on RAW264.7 [17] is 1.92; with RAW264.7 [5], 4.46. For the same compound, the “Ratio IC50” value with RAW264.7 [23] was 353.8076.

As to `CC(=O)SC1CC[C@]2(SC(C)=O)C(=O)NC(=O)[C@H]12` (stereo partly drawn), in the assay with RAW264.7 [12], the inhibition entry is “Dose-dependent effect”. In addition, the inhibition entry in the assay on RAW264.7 [13], with RAW264.7 [14], in the assay listed under Mus musculus [15], in the assay on Mus musculus [16], in the assay with RAW264.7 [18] and in the assay on RAW264.7 [19] was “Active” throughout. Besides, the inhibition result in the assay with Mus musculus [20], in the assay with Mus musculus [21], in the assay on RAW264.7 [22], in the assay with Mus musculus [24], with Mus musculus [25] and in the assay with RAW264.7 [26] was “Active” in each case. Also, the inhibition entry with RAW264.7 [27] was “Active”. Moreover, the pIC50 was 2.00 in the assay with RAW264.7 [17] and 4.70 with RAW264.7 [5]. Also, the “Ratio IC50” value in the assay on RAW264.7 [23] is reported as 505.4343.

The compound `O=C(S[C@@]12CC[C@H](O)[C@@H]1C(=O)NC2=O)c1ccc(O)cc1` gave an Activity in assay [1] of 18.6%. Besides, the pIC50 was 2.99 with RAW264.7 [17] and 4.14 with RAW264.7 [5]. For the same compound, the “Ratio IC50” value with RAW264.7 [23] amounted to 14.14.

In turn, `O=C(S[C@]12CC[C@H](O)[C@H]1C(=O)NC2=O)c1ccc(O)cc1` registered an Activity in [1] of 30.9%. Also, the pIC50 in the assay with RAW264.7 [17] was 2.86. Further, the pEC50 in assay [2] was 3.95. Moreover, the “Ratio IC50” value with RAW264.7 [23] was found to be 9.85.

For the origin of these results see ChEMBL document CHEMBL4052621, “Identification of new anti-inflammatory agents based on nitrosporeusine natural products of marine origin” (Eur J Med Chem, 2017).
